# Reference: ChEMBL document CHEMBL4602705, “Discovery of N-Cyano-sulfoximineurea Derivatives as Potent and Orally Bioavailable NLRP3 Inflammasome Inhibitors” (ACS Med Chem Lett, 2020)
# Experiments:
# [1] = target: T1, NACHT, LRR and PYD domains-containing protein 3 (Homo sapiens, UniProt Q96P20); test: Inhibition of NLRP3 inflammasome activation in LPS-primed human THP1 cells assessed as reduction in IL-1beta level preincubated for 1 hr followed by addition of ATP and nigericin further incubated for 1 hrs and measured post ATP addition 1 hr by ELISA method; type: cell-based, THP-1
# [2] = AUC in C57/BL6 mouse at 3 mg/kg, po measured up to 24 hrs by LC-MS/MS analysis; type: ADME, organism-based; design: dose 3 mg/kg, time < 24 hr, route oral; settings: in vivo
# Outline: (§1)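 Mouse PK, composite design, n = 3 per time point, mean values. Dosed 3 mg/kg po in 1% Tween 80 + 99% (0.5%) methyl cellulose in water; 1 mg/kg iv in 5% NMP + 5% solutol + 90% normal saline for bioavailability reference.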
# [3] = Half life in C57/BL6 mouse at 3 mg/kg, po measured up to 24 hrs by LC-MS/MS analysis; type: ADME, organism-based; settings: in vivo; outline: as §1
# Mus musculus = test: Inhibition of LPS-induced serum IL-1beta production in C57/BL6 mouse at 10 mg/kg, po post-challenge with LPS for 2 hrs followed by ATP-challenge and measured after 30 mins by ELISA method relative to control; type: functional
# Outline: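 Acute LPS+ATP challenge model in female C57BL/6 mice, n = 6/group; single oral dose 10 mg/kg in 1% Tween 80 and 99% methyl cellulose (0.5%); IL-1β compared with vehicle control; error bars SEM.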
# [4] = Oral bioavailability in C57/BL6 mouse at 3 mg/kg measured up to 24 hrs by LC-MS/MS analysis; type: ADME, organism-based; settings: in vivo; outline: as §1
# [5] = target: T1, NACHT, LRR and PYD domains-containing protein 3; test: Inhibition of NLRP3 inflammasome activation in LPS-primed human THP1 cells assessed as reduction in IL-1beta level at 1 uM preincubated for 1 hr followed by addition of ATP and nigericin further incubated for 1 hrs and measured post ATP addition 1 hr by ELISA method relative to control; type: cell-based; settings: THP-1
# T1 sequence (Q96P20 whole entry, the tested form may be a part): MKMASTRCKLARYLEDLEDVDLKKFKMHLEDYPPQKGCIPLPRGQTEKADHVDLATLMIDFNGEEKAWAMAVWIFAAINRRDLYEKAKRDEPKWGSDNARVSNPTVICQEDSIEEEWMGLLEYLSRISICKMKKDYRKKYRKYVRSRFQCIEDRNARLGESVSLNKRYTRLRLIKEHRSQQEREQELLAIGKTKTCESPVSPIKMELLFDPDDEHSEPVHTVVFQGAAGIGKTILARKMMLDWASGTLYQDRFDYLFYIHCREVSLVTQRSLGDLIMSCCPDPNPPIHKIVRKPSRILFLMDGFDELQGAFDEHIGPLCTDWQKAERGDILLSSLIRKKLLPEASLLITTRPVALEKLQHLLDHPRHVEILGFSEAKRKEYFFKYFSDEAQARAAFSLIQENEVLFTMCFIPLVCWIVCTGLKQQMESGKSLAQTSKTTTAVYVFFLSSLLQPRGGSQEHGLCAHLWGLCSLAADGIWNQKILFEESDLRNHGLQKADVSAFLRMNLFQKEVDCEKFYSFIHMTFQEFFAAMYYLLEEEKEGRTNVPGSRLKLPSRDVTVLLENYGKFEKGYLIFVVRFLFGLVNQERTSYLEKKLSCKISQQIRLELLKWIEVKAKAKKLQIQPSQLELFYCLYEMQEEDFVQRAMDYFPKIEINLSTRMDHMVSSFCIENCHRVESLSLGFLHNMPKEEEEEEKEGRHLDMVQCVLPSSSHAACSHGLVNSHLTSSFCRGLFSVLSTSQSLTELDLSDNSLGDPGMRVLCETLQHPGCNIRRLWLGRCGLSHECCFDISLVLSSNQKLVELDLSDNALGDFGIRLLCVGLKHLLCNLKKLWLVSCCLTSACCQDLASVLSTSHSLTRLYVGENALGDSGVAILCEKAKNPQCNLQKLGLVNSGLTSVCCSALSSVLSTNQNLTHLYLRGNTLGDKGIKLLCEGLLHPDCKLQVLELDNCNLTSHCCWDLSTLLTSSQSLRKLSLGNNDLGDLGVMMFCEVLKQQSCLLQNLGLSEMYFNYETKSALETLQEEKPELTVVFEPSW
compound,measurement,setting,value
CN=S(=O)(NC(=O)Nc1c2c(cc3c1CCC3)CCC2)c1ccc(C)cc1 (stereo unspecified),IC50,[1],> 1000 nM
Cc1ccc(S(=O)(=NCC(F)(F)F)NC(=O)Nc2c3c(cc4c2CCC4)CCC3)cc1 (stereo unspecified),IC50,[1],> 1000 nM
Cc1ccc(S(=O)(=NC#N)NC(=O)Nc2c3c(cc4c2CCC4)CCC3)cc1F (stereo unspecified),AUC at 24 h,[2],3200 ng·h/mL
same,half-life,[3],2.38 h
same,inhibition in vivo at 10 mg/kg,Mus musculus,50%
same,bioavailability,[4],59%
N#CN=S(=O)(NC(=O)Nc1c2c(cc3c1CCC3)CCC2)c1cccnc1 (stereo unspecified),AUC at 24 h,[2],1280 ng·h/mL
same,half-life,[3],1.66 h
same,bioavailability,[4],24%
Cc1ccc(S(=O)(=O)NC(=O)C(=O)Nc2c3c(cc4c2CCC4)CCC3)cc1,IC50,[1],> 1000 nM
Cc1ccc(S(=O)(=Nc2ccn[nH]2)NC(=O)Nc2c3c(cc4c2CCC4)CCC3)cc1 (stereo unspecified),IC50,[1],> 1000 nM
N#CC(NC(=O)Nc1c2c(cc3c1CCC3)CCC2)c1ccccc1 (stereo unspecified),inhibition,[5],< 50%
same,IC50,[1],> 1000 nM
N#CN=S(=O)(NC(=O)Nc1c2c(cc3c1CCC3)CCC2)c1ccc(C#N)cc1 (stereo unspecified),AUC at 24 h,[2],800 ng·h/mL
same,half-life,[3],1.03 h
same,bioavailability,[4],27%
CCOC(=O)N=S(=O)(NC(=O)Nc1c2c(cc3c1CCC3)CCC2)c1ccc(C)cc1 (stereo unspecified),IC50,[1],> 1000 nM
Cc1ccc(S(=O)(=O)NC(=O)C(O)c2c3c(cc4c2CCC4)CCC3)cc1 (stereo unspecified),IC50,[1],> 1000 nM
N#CN=S(=O)(NC(=O)Nc1c2c(cc3c1CCC3)CCC2)c1ccccn1 (stereo unspecified),AUC at 24 h,[2],8200 ng·h/mL
same,half-life,[3],5.2 h
same,inhibition in vivo at 10 mg/kg,Mus musculus,57%
same,bioavailability,[4],97%
Cc1ccc(S(=O)(=O)Nc2c(Nc3c4c(cc5c3CCC5)CCC4)c(=O)c2=O)cc1,IC50,[1],> 1000 nM
CON=S(=O)(NC(=O)Nc1c2c(cc3c1CCC3)CCC2)c1ccc(C)cc1 (stereo unspecified),IC50,[1],> 1000 nM
Cc1ccc(S(=O)(=NC(N)=O)NC(=O)Nc2c3c(cc4c2CCC4)CCC3)cc1 (stereo unspecified),IC50,[1],> 1000 nM
Cc1ccc(S(=O)(=O)NC(=O)Cc2c3c(cc4c2CCC4)CCC3)cc1,IC50,[1],> 1000 nM
Cc1ccc(S(=O)(=O)NS(=O)(=O)Nc2c3c(cc4c2CCC4)CCC3)cc1,IC50,[1],> 1000 nM
Cc1ccc(S(=O)(=O)NC(=O)C(=O)c2c3c(cc4c2CCC4)CCC3)cc1,IC50,[1],> 1000 nM
Cc1ccc(S(=O)(=O)N/C(=N\C#N)Nc2c3c(cc4c2CCC4)CCC3)cc1,IC50,[1],> 1000 nM
Cc1ccc(S(=O)(=NC#N)NC(=O)Nc2c3c(cc4c2CCC4)CCC3)cc1 (stereo unspecified),AUC at 24 h,[2],4200 ng·h/mL
same,half-life,[3],2.91 h
same,inhibition in vivo at 10 mg/kg,Mus musculus,44%
same,bioavailability,[4],56%
O=C(Nc1c2c(cc3c1CCC3)CCC2)NC1(c2ccccc2)COC1,IC50,[1],> 1000 nM
O=C(Nc1c2c(cc3c1CCC3)CCC2)NC(c1ccccc1)C(F)(F)F (stereo unspecified),inhibition,[5],< 50%
same,IC50,[1],> 1000 nM
Cc1ccc(S(=O)(=Nc2ccc(F)cc2)NC(=O)Nc2c3c(cc4c2CCC4)CCC3)cc1 (stereo unspecified),IC50,[1],> 1000 nM
CC(=O)N=S(=O)(NC(=O)Nc1c2c(cc3c1CCC3)CCC2)c1ccc(C)cc1 (stereo unspecified),IC50,[1],> 1000 nM
N#CN=S(=O)(NC(=O)Nc1c2c(cc3c1CCC3)CCC2)c1cccc(C#N)c1 (stereo unspecified),AUC at 24 h,[2],1200 ng·h/mL
same,half-life,[3],1.13 h
same,bioavailability,[4],40%
